Source: article PMC2992178 (Diabetes Care, 2010)
Read-outs that look alike come from different tables or passages of the source.

Legend:
healthy subjects = assay: Euglycemic clamp; assay type: in vivo, human; conditions: 10 units s.c.
Summary of the method: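 Healthy volunteers fasted overnight from 8:00 p.m., then received a single 10-unit lispro dose by pen with an 8-mm needle. It went into abdominal subcutaneous fat 8 cm above the umbilicus and 10 cm from the midline. Plasma glucose was read every 5 min and clamped at 5–6 mmol/l with IV 20% dextrose for 8 h. GIRmax, tGIRmax and GItot came from GIR–time data; GIR was also plotted against plasma lispro concentration.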

[1] = tested on: obese subjects with type 2 diabetes; assay: Euglycemic clamp; assay type: in vivo, human; conditions: obese type 2 diabetes
[2] = Plasma lispro pharmacokinetics after subcutaneous injection, healthy subjects; assay type: in vivo, human; conditions: healthy subjects (n=6), 10 units s.c., mean ± SD
Summary of the method: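 Venous blood was drawn every 10 min for 3 h, then every 20 min, after a 10-unit subcutaneous abdominal lispro dose under a euglycemic clamp. Type 2 diabetic subjects had first received an overnight IV insulin infusion. Samples went into citrate tubes with protease inhibitors, were spun at 4°C, snap-frozen and stored at −80°C. Lispro was measured by specific radioimmunoassay in duplicate. Noncompartmental analysis gave Cmax, AUC0-∞, Cl and dose ratios; non-normal data were log-transformed.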

[3] = assay type: in vivo, human; conditions: for AUC0-∞/D, AUC0-∞ to dose ratio / Cmax/D, Cmax to dose ratio / Cl, clearance / Mean resistance time / Vz, volume of distribution / Cmax, maximum plasma concentration / Tmax, time to maximal concentration / t½, half-life: obese type 2 diabetes (n=7), mean ± SD; for Cl, clearance / Mean resistance time / Vz, volume of distribution / t½, half-life: noncompartmental; for Cmax, maximum plasma concentration / Tmax, time to maximal concentration: plasma RIA; for t½, half-life: plasma

Substance: lispro
- average difference between Tmax and tGIRmax (healthy subjects): 0.317 h
- initial GIR response (healthy subjects; at insulin concentrations nearing 40 pmol/l): 2.22 mg/kg/min
- GIRmax as % of the value measured in healthy subjects ([1]; 10 units s.c., P < 0.0001): 7%
- GItot as % of the value measured in healthy subjects ([1]; 10 units s.c., P < 0.0001): 4%
- prolongation of tGIRmax versus healthy subjects ([1]; 10 units s.c., P < 0.0001): 1 h
- average difference between Tmax and tGIRmax ([1]; 10 units s.c., P < 0.0007 versus healthy): 1.23 h
- average difference between Tmax and tGIRmax ([1]; 30 units s.c.): 1.43 h
- average difference between Tmax and tGIRmax ([1]; 50 units s.c.): 1.92 h
- AUC0-∞/D, AUC0-∞ to dose ratio [2]: 1.190 ± 0.302 min/L
- Cmax/D, Cmax to dose ratio [2]: 0.0091 ± 0.0007 L
- Cl, clearance ([2]; noncompartmental): 0.88 ± 0.21 L/min
- Mean resistance time ([2]; noncompartmental): 119 ± 21 min
- Vz, volume of distribution ([2]; noncompartmental): 67 ± 16 L
- Cmax, maximum plasma concentration ([2]; plasma RIA): 0.523 ± 0.042 nM
- Tmax, time to maximal concentration ([2]; plasma RIA): 0.805 ± 0.0683 h
- AUC0-∞, area under the lispro plasma concentration curve ([2]; plasma RIA, noncompartmental): 68,462 ± 17,346 pmol/min/l
- t½, half-life ([2]; plasma, noncompartmental): 1.12 ± 0.25 h
- Cmax/D lower in subjects with type 2 diabetes than in healthy subjects ([3]; 10 units s.c., P < 0.001): 41%
- AUC0-∞/D, AUC0-∞ to dose ratio ([3]; 10 units s.c.): 1.056 ± 0.264 min/L
- Cmax/D, Cmax to dose ratio ([3]; 10 units s.c.): 0.0054 ± 0.0005 L
- Cl, clearance ([3]; 10 units s.c.): 0.99 ± 0.22 L/min
- Mean resistance time ([3]; 10 units s.c.): 180 ± 65 min
- Vz, volume of distribution ([3]; 10 units s.c.): 118 ± 34 L
- Cmax, maximum plasma concentration ([3]; 10 units s.c.): 310 ± 28 pmol/L
- Tmax, time to maximal concentration ([3]; 10 units s.c.): 0.928 ± 0.233 h
- t½, half-life ([3]; 10 units s.c.): 1.67 ± 0.567 h
- AUC0-∞/D, AUC0-∞ to dose ratio ([3]; 30 units s.c.): 1.140 ± 0.188 min/L
- Cmax/D, Cmax to dose ratio ([3]; 30 units s.c.): 0.0047 ± 0.0012 L
- Cl, clearance ([3]; 30 units s.c.): 0.90 ± 0.14 L/min
- Mean resistance time ([3]; 30 units s.c.): 196 ± 30 min
- Vz, volume of distribution ([3]; 30 units s.c.): 104 ± 53 L
- Cmax, maximum plasma concentration ([3]; 30 units s.c.): 808 ± 218 ^‖ pmol/l
- Tmax, time to maximal concentration ([3]; 30 units s.c.): 1.48 ± 0.365 h
- t½, half-life ([3]; 30 units s.c.): 1.62 ± 0.633 h
- AUC0-∞/D, AUC0-∞ to dose ratio ([3]; 50 units s.c.): 1.296 ± 0.208 min/L
- Cmax/D, Cmax to dose ratio ([3]; 50 units s.c.): 0.0046 ± 0.0012 L
- Cl, clearance ([3]; 50 units s.c.): 0.79 ± 0.13 L/min
- Mean resistance time ([3]; 50 units s.c.): 236 ± 49 min
- Vz, volume of distribution ([3]; 50 units s.c.): 107 ± 46 L
- Cmax, maximum plasma concentration ([3]; 50 units s.c.): 1,313 ± 346 ^‖ ^# pmol/l
- t½, half-life ([3]; 50 units s.c.): 2.27 ± 1.2 h
- delay of Tmax ([3]; obese type 2 diabetes, 50 units versus 10 units, P < 0.001): 1.23 h
